{"source": "ChEMBL document CHEMBL1138602", "about": "“Discovery of sodium 6-[(5-chloro-2-{[(4-chloro-2-fluorophenyl)methyl]oxy}phenyl)methyl]-2-pyridinecarboxylate (GSK269984A) an EP(1) receptor antagonist for the treatment of inflammatory pain” (Bioorg Med Chem Lett, 2009)", "key": {"Cytochrome P450 2D6": {"target": "Cytochrome P450 2D6 (Homo sapiens, UniProt P10635)", "sequence (P10635 whole entry)": "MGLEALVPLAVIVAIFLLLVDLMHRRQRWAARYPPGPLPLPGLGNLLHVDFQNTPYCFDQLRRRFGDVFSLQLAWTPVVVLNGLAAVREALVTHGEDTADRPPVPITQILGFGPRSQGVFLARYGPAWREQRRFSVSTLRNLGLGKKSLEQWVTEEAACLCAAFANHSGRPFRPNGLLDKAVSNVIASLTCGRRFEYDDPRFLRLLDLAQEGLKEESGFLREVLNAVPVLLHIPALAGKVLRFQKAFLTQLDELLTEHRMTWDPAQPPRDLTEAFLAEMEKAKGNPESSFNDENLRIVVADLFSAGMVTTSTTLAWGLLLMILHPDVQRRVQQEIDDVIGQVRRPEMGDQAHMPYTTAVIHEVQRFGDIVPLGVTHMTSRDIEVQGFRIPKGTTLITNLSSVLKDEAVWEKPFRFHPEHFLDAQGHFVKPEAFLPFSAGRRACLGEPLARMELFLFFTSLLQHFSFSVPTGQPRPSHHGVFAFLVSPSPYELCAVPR", "test": "Inhibition of human CYP2D6", "type": "ADME", "in_short": "(§1)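 Inhibition of metabolism of fluorometric substrates (Cypex protocol); IC50 values are the mean of three experiments ± standard deviation.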"}, "[1]": {"test": "Ratio of drug level in brain to blood in complete Freund's adjuvant-induced rat inflammatory pain model at 10 mg/kg, po administered after 23 hrs of adjuvant challenge measured after 1 hr", "type": "ADME, organism-based", "design": "dose 10 mg/kg, route oral", "conditions": "brain and blood", "in_short": "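Rat CFA inflammatory pain model: oral dosing at 1, 3 or 10 mg/kg 23 h after intraplantar adjuvant; blood and brain sampled 1 h post-dose from the same animal; Br:Bl ratio is the mean from three animals.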"}, "[2]": {"test": "Ratio of drug level in brain to blood of mouse at 0.5 mg/kg/hr administered by infusion for 12 hrs", "conditions": "brain and blood, intravenous"}, "Rattus norvegicus [3]": {"test_system": "Rattus norvegicus", "test": "Antianalgesic activity against complete Freund's adjuvant induced inflammatory pain in rat assessed as reversal of hypersensitivity dosed as po bid for 5 days measured after 1 hr on day 5", "type": "functional"}, "[4]": {"test": "Drug level in brain of complete Freund's adjuvant-induced rat inflammatory pain model at 10 mg/kg, po administered after 23 hrs of adjuvant challenge measured after 1 hr", "type": "ADME, organism-based", "design": "dose 10 mg/kg, route oral", "conditions": "brain, read-out: Drug uptake", "in_short": "(§2)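 CFA rat study: oral doses of 1, 3 or 10 mg/kg given 23 h after intraplantar adjuvant, samples 1 h post-dose. Blood values are the mean from seven animals. Brain values are the mean from three animals.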"}, "[5]": {"test": "Drug level in blood of complete Freund's adjuvant-induced rat inflammatory pain model at 1 mg/kg, po administered after 23 hrs of adjuvant challenge measured after 1 hr", "type": "ADME, organism-based", "design": "dose 1 mg/kg, route oral", "conditions": "read-out: Drug uptake", "in_short": "as §2"}, "MDR1": {"test_system": "MDR1", "test": "Permeability in dog MDCK2 cells over expressing MDR1 assessed as efflux ratio after 1 hr", "conditions": "MDCK-MDR1"}, "Hepatocyte": {"test_system": "Hepatocyte", "test": "Intrinsic clearance in human hepatocytes measured per gram of liver at 0.15 to 0.2 X 10^6 cells/ml cell density", "type": "ADME, cell-based", "in_short": "(§3)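 Intrinsic clearance in hepatocytes expressed as mL/min/g liver. Cell densities were 0.15–0.2 × 10^6 cells/mL or 0.54–0.7 × 10^6 cells/mL.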"}, "[6]": {"test": "Drug level in mouse brain at 0.5 mg/kg/hr administered by infusion for 12 hrs", "type": "ADME, organism-based", "conditions": "intravenous, read-out: Drug uptake", "in_short": "(§4)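 Steady-state 12 h infusion at 5 mL/kg/h to reach a target dose of 0.5 mg/kg/h; blood and brain concentrations measured. Data are the mean from three animals.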"}, "[7]": {"test": "Drug level in rat brain at 0.5 mg/kg/hr administered by infusion for 12 hrs", "type": "ADME, organism-based", "conditions": "intravenous, read-out: Drug uptake", "in_short": "as §4"}, "[8]": {"test": "Drug level in blood of complete Freund's adjuvant-induced rat inflammatory pain model at 10 mg/kg, po administered after 23 hrs of adjuvant challenge measured after 1 hr", "type": "ADME, organism-based", "design": "dose 10 mg/kg, route oral", "conditions": "read-out: Drug uptake", "in_short": "as §2"}, "[9]": {"test": "Clearance in Beagle dog blood at 1 mg/kg administered by intravenous infusion for 1 hr", "type": "ADME, organism-based, Canis lupus familiaris", "design": "dose 1 mg/kg, route intravenous", "in_short": "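Intravenous administration as a 1 h infusion of a 1 mg/kg dose. Rats were male Sprague-Dawley; dogs were beagle; monkeys were cynomolgus. Blood clearance, Vss and half-life determined.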"}, "[10]": {"test": "Drug level in rat blood at 0.5 mg/kg/hr administered by infusion for 12 hrs", "type": "ADME, organism-based", "conditions": "intravenous, read-out: Drug uptake", "in_short": "as §4"}, "[11]": {"target": "Prostaglandin F2-alpha receptor (Homo sapiens, UniProt P43088)", "sequence (P43088 whole entry)": "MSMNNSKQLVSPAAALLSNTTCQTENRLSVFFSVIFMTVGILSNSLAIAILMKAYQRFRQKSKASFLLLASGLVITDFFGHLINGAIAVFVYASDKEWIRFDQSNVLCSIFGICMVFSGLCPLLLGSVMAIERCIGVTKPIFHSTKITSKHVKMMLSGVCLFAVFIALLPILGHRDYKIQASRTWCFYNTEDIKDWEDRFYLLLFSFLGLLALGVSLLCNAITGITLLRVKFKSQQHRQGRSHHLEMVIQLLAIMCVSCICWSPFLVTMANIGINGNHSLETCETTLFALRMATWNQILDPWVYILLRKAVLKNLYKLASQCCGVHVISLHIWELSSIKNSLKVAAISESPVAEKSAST", "test": "Inhibition of FP receptor"}, "[12]": {"test": "Solubility in FaSSIF after 0.5 hrs", "type": "physicochemical", "in_short": "(§5)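 Solubility determined in water, FaSSIF and FeSSIF, all read at the 0.5 h time point.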"}, "[13]": {"test": "Volume of distribution at steady state in cynomolgus monkey at 1 mg/kg administered by intravenous infusion for 1 hr", "type": "ADME, organism-based, Macaca fascicularis", "design": "dose 1 mg/kg, route intravenous", "conditions": "in vivo, read-out: Vdss"}, "[14]": {"test": "Volume of distribution at steady state in Beagle dog at 1 mg/kg administered by intravenous infusion for 1 hr", "type": "ADME, organism-based, Canis lupus familiaris", "design": "dose 1 mg/kg, route intravenous", "conditions": "in vivo, read-out: Vdss"}, "[15]": {"test": "Intrinsic clearance in cynomolgus monkey hepatocytes measured per gram of liver at 0.15 to 0.2 X 10^6 cells/ml cell density", "type": "ADME, cell-based, Macaca fascicularis, Hepatocyte", "in_short": "as §3"}, "[16]": {"test": "Ratio of drug level in brain to blood of rat at 0.5 mg/kg/hr administered by infusion for 12 hrs", "conditions": "brain and blood, intravenous"}, "Rattus norvegicus [17]": {"test_system": "Rattus norvegicus", "test": "[…] activity against complete Freund's adjuvant induced inflammatory pain in po dosed rat assessed as reversal of hypersensitivity post-adjuvant challenge after 1 hr", "type": "functional", "in_short": "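Rats given adjuvant by intraplantar injection; oral dosing at 1, 3 and 10 mg/kg 23 h later. Hypersensitivity assessed by weight-bearing 1 h post-dose. ED50 derived across doses.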"}, "[18]": {"target": "T1, Prostaglandin E2 receptor EP1 subtype (Homo sapiens, UniProt P34995)", "T1 sequence (P34995 whole entry)": "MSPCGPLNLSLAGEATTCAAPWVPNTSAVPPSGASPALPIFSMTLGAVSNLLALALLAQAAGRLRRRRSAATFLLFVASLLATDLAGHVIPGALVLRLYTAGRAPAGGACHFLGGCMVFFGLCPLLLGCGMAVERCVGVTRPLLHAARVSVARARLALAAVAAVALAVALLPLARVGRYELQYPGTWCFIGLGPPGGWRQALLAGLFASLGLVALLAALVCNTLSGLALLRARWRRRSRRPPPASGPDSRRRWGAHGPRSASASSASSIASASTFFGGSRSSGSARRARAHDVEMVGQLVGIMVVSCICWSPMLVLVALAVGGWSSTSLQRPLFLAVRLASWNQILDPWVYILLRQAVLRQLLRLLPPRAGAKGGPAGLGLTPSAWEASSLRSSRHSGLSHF", "test": "Displacement of [3H]PGE2 from human EP1 receptor expressed in CHO cells", "type": "cell-based", "in_short": "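Radioligand binding with [3H]-PGE2 in CHO cells overexpressing human EP1 receptor. Values are the mean of at least three experiments with standard deviations.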"}, "Cytochrome P450 3A4": {"target": "Cytochrome P450 3A4 (Homo sapiens, UniProt P08684)", "sequence (P08684 whole entry)": "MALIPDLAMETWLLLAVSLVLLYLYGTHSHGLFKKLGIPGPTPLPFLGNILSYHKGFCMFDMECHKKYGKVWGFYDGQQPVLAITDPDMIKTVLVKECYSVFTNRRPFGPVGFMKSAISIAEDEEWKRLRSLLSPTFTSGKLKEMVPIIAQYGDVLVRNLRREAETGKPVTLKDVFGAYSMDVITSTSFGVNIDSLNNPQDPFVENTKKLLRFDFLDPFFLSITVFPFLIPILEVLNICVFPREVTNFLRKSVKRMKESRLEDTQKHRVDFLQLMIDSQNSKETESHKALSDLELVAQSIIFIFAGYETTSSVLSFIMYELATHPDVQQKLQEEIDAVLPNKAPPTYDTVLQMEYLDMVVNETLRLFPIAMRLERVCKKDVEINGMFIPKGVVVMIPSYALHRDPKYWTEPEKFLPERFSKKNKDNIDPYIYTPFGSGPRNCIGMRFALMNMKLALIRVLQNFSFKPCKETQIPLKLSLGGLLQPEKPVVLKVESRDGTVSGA", "test": "Inhibition of human CYP3A4", "type": "ADME", "in_short": "as §1"}, "Cytochrome P450 2C19": {"target": "Cytochrome P450 2C19 (Homo sapiens, UniProt P33261)", "sequence (P33261 whole entry)": "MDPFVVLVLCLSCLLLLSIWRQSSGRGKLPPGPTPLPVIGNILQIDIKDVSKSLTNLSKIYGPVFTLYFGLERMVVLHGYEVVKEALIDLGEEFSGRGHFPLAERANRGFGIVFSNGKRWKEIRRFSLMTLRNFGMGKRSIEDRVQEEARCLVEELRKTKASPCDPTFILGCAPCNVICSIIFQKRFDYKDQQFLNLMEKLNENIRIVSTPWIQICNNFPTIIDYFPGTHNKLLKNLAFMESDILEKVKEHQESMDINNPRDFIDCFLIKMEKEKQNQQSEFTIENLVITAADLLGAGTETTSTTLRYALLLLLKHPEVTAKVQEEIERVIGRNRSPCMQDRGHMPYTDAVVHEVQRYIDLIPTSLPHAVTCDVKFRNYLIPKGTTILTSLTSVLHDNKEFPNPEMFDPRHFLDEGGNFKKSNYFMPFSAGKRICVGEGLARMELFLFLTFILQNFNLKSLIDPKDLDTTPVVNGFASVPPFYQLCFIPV", "test": "Inhibition of human CYP2C19", "type": "ADME", "in_short": "as §1"}, "[19]": {"test": "Drug level in blood of complete Freund's adjuvant induced rat inflammatory pain model at 10 mg/kg, bid measured after 1 hr on day 1", "type": "ADME, organism-based", "design": "dose 10 mg/kg", "conditions": "read-out: Drug uptake", "in_short": "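Satellite group dosed at 10 mg/kg b.i.d. for 5 days; blood sampled 1 h post-dose on day 1 and on day 5.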"}, "[20]": {"target": "Prostaglandin G/H synthase 1 (Homo sapiens, UniProt P23219)", "sequence (P23219 whole entry)": "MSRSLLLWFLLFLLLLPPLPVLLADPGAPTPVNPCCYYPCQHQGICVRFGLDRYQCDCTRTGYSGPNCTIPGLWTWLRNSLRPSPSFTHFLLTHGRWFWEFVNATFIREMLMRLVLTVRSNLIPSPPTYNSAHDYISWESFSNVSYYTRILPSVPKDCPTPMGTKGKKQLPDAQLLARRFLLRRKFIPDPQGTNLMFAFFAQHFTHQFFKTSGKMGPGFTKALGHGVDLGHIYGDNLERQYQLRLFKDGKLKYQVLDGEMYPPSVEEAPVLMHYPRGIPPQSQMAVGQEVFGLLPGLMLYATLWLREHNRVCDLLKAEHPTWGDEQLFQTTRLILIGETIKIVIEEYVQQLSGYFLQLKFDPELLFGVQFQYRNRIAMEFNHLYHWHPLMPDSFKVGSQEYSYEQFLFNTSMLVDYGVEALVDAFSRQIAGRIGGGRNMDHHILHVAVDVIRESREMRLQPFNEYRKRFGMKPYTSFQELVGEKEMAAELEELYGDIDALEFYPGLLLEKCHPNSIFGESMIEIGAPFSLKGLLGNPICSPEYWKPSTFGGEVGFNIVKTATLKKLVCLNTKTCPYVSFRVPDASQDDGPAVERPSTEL", "test": "Inhibition of COX1"}, "[21]": {"test": "Drug level in rat brain at 0.5 mg/kg/hr administered by infusion for 1 hrs", "type": "ADME, organism-based", "conditions": "intravenous, read-out: Drug uptake", "in_short": "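Rat given a 1 h infusion; blood and brain concentrations measured.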"}, "[22]": {"test": "Drug level in brain of complete Freund's adjuvant-induced rat inflammatory pain model at 3 mg/kg, po administered after 23 hrs of adjuvant challenge measured after 1 hr", "type": "ADME, organism-based", "design": "dose 3 mg/kg, route oral", "conditions": "read-out: Drug uptake", "in_short": "as §2"}, "[23]": {"test": "Solubility in water after 0.5 hrs", "type": "physicochemical", "in_short": "as §5"}, "[24]": {"test": "Ratio of drug level in brain to blood of Landrace pig at 0.5 mg/kg/hr administered by infusion for 1 hrs", "conditions": "brain and blood, intravenous"}}, "data": [{"compound": "O=C([O-])c1cccc(Cc2cc(Cl)ccc2OCc2ccc(Cl)cc2F)n1.[Na+]", "values": [{"measurement": "IC50", "setting": "Cytochrome P450 2D6", "value": "> 100", "unit": "µM"}, {"measurement": "Kp at 1 h", "setting": "[1]", "value": 0.39}, {"measurement": "Kp at 12 h", "setting": "[2]", "value": 0.28}, {"measurement": "ED50", "setting": "Rattus norvegicus [3]", "value": 3, "unit": "mg/kg"}, {"measurement": "concentration at 1 h", "setting": "[4]", "value": 501, "unit": "nM"}, {"measurement": "concentration at 1 h", "setting": "[5]", "value": 144, "unit": "nM"}, {"measurement": "efflux ratio at 1 h", "setting": "MDR1", "value": 0.9}, {"measurement": "CL", "setting": "Hepatocyte", "value": 3.7, "unit": "mL/min/g"}, {"measurement": "concentration at 12 h", "setting": "[6]", "value": 56, "unit": "nM"}, {"measurement": "concentration at 12 h", "setting": "[7]", "value": 225, "unit": "nM"}, {"measurement": "concentration at 1 h", "setting": "[8]", "value": 1510, "unit": "nM"}, {"measurement": "clearance", "setting": "[9]", "value": 18, "unit": "mL/min/kg"}, {"measurement": "concentration at 12 h", "setting": "[10]", "value": 955, "unit": "nM"}, {"measurement": "IC50", "setting": "[11]", "value": "> 10", "unit": "µM"}, {"measurement": "solubility at 0.5 h", "setting": "[12]", "value": 60, "unit": "µg/mL"}, {"measurement": "Vd", "setting": "[13]", "value": 0.6, "unit": "L/kg"}, {"measurement": "Vd", "setting": "[14]", "value": 0.6, "unit": "L/kg"}, {"measurement": "CL", "setting": "[15]", "value": 4.8, "unit": "mL/min/g"}, {"measurement": "Kp at 12 h", "setting": "[16]", "value": 0.24}, {"measurement": "ED50", "setting": "Rattus norvegicus [17]", "value": 2.6, "unit": "mg/kg"}, {"measurement": "IC50", "setting": "[18]", "value": 0.0126, "unit": "µM"}, {"measurement": "IC50", "setting": "Cytochrome P450 3A4", "value": "≥ 100", "unit": "µM"}, {"measurement": "IC50", "setting": "Cytochrome P450 2C19", "value": 85, "unit": "µM"}, {"measurement": "concentration at 1 h", "setting": "[19]", "value": 2390, "unit": "nM"}, {"measurement": "IC50", "setting": "[20]", "value": "> 31.6", "unit": "µM"}, {"measurement": "concentration at 1 h", "setting": "[21]", "value": 374, "unit": "nM"}, {"measurement": "concentration at 1 h", "setting": "[22]", "value": 175, "unit": "nM"}, {"measurement": "solubility at 0.5 h", "setting": "[23]", "value": 890, "unit": "µg/mL"}, {"measurement": "Kp at 1 h", "setting": "[24]", "value": 0.27}]}]}
